Reference: ChEMBL document CHEMBL1255395, “Laninamivir prodrug CS-8958, a long-acting neuraminidase inhibitor, shows superior anti-influenza virus activity after a single administration” (Antimicrob Agents Chemother, 2010)
Activity calls are given as the source filed them.

Key:
[1] = Half life in human; assay type: ADME, organism-based; details: in vivo
Influenza A virus [2] = assay: Antimicrobial activity against Influenza A virus (A/Puerto Rico/8/34(H1N1)) infected in BALB/c mouse assessed as increase in mouse survival at 0.095 mg/kg, itn administered for 7 days before infection; assay type: functional, organism-based; design: dose 0.095 mg/kg; details: A/Puerto Rico/8/1934(H1N1)
Influenza A virus [3] = assay: Antimicrobial activity against Influenza A virus (A/Puerto Rico/8/34(H1N1)) infected in BALB/c mouse assessed as increase in mouse survival at 0.18 mg/kg, itn administered for 7 days before infection; assay type: functional, organism-based; design: dose 0.18 mg/kg; details: A/Puerto Rico/8/1934(H1N1)
Influenza A virus [4] = assay: Antimicrobial activity against Influenza A virus (A/Puerto Rico/8/34(H1N1)) infected in BALB/c mouse assessed as increase in mouse survival at 0.37 mg/kg, itn administered for 7 days before infection; assay type: functional, organism-based; design: dose 0.37 mg/kg; details: A/Puerto Rico/8/1934(H1N1)
Procedure, shortened: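 Single intranasal dose in saline (50 μl) given to anesthetized female BALB/c mice 7 days before intranasal infection with A/PR/8/34 at 500 PFU, n = 12. Survival was checked daily to day 20. Groups were compared with saline controls by Kaplan-Meier and log-rank test, with Bonferroni adjustment where needed.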

Influenza A virus [5] = assay: Antimicrobial activity against Influenza A virus (A/Puerto Rico/8/34(H1N1)) infected in BALB/c mouse assessed as increase in mouse survival at 0.71 mg/kg, itn administered for 7 days before infection; assay type: functional, organism-based; design: dose 0.71 mg/kg; details: A/Puerto Rico/8/1934(H1N1)
Influenza A virus [6] = assay: Antimicrobial activity against Influenza A virus (A/Puerto Rico/8/34(H1N1)) infected in BALB/c mouse assessed as increase in mouse survival at 0.085 mg/kg, itn administered for 7 days before infection; assay type: functional, organism-based; design: dose 0.085 mg/kg; details: A/Puerto Rico/8/1934(H1N1)
Influenza A virus [7] = assay: Antimicrobial activity against Influenza A virus (A/Puerto Rico/8/34(H1N1)) infected in BALB/c mouse assessed as increase in mouse survival at 0.25 mg/kg, itn administered for 7 days before infection; assay type: functional, organism-based; design: dose 0.25 mg/kg; details: A/Puerto Rico/8/1934(H1N1)
Influenza A virus [8] = assay: Antimicrobial activity against Influenza A virus (A/Puerto Rico/8/34(H1N1)) infected in BALB/c mouse assessed as increase in mouse survival at 0.76 mg/kg, itn administered for 7 days before infection; assay type: functional, organism-based; design: dose 0.76 mg/kg; details: A/Puerto Rico/8/1934(H1N1)
Influenza B virus [9] = assay: Antimicrobial activity against Influenza B virus (B/Hong Kong/05/1972)infected in BALB/c mouse assessed as increase in mouse survival at 0.076 mg/kg, itn administered for 7 days before infection; assay type: functional, organism-based; design: dose 0.076 mg/kg
Influenza B virus [10] = assay: Antimicrobial activity against Influenza B virus (B/Hong Kong/05/1972) infected in BALB/c mouse assessed as increase in mouse survival at 0.23 mg/kg, itn administered for 7 days before infection; assay type: functional, organism-based; design: dose 0.23 mg/kg
Influenza B virus [11] = assay: Antimicrobial activity against Influenza B virus (B/Hong Kong/05/1972) infected in BALB/c mouse assessed as increase in mouse survival at 0.71 mg/kg, itn administered for 7 days before infection; assay type: functional, organism-based; design: dose 0.71 mg/kg
Influenza A virus [12] = assay: Antimicrobial activity against Influenza A virus (A/Puerto Rico/8/34(H1N1)) infected in BALB/c mouse assessed as increase in mouse survival at 0.017 mg/kg, itn administered 11 hrs post infection for 5 days […] infection; assay type: functional, organism-based; design: dose 0.017 mg/kg; details: A/Puerto Rico/8/1934(H1N1)
Procedure, shortened: (§1)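 Female BALB/c mice (5–6 weeks) infected intranasally with A/PR/8/34 at 100 PFU, n = 10 per group. Each mouse got one intranasal dose at 11 hpi plus oral doses twice daily from 11 hpi to 120 hpi. Drug went by one route and saline by the other, all in saline vehicle. Survival was followed daily to day 20 and analysed by Kaplan-Meier with a log-rank test against the saline group.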

Influenza A virus [13] = assay: Antimicrobial activity against Influenza A virus (A/Puerto Rico/8/34(H1N1)) infected in BALB/c mouse assessed as reduction in viral titer in lung at 0.027 mg/kg, itn after 11 hrs post infection; assay type: functional, organism-based; design: dose 0.027 mg/kg; details: A/Puerto Rico/8/1934(H1N1), TDE = time-dependent effect
Procedure, shortened: (§2)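 BALB/c mice infected intranasally with A/PR/8/34 at 30 PFU. Oral drug was given twice daily from 11 hpi with intranasal saline at 11 hpi, or a single intranasal dose at 11 hpi with oral saline on the same schedule. Lungs (n = 3) were harvested at 35, 59 and 83 hpi. Titers were measured by MDCK plaque assay, log10 PFU/lungs.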

Influenza B virus [14] = assay: Antimicrobial activity against Influenza B virus (B/Malaysia/2506/2004) infected itn dosed Mustela putorius furo assessed as nasal viral titer treated after 4 hrs post infection measured after 1 day; assay type: functional, organism-based
Procedure, shortened: (§3)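 Ferrets (600–800 g), seronegative by hemagglutination inhibition, anaesthetized with ketamine/xylazine and infected with B/Malaysia/2506/2004, 1,000 PFU/100 μl. From 4 hpi they received either a single intranasal dose (saline, 0.05 or 0.5 μmol/kg) or 25 mg/kg oral twice daily. Nasal wash titers measured by MDCK plaque assay on days 1, 2 and 3, log10 PFU/ml (n = 5). Undetectable samples entered at the lower limit of detection.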

Influenza B virus [15] = assay: Antimicrobial activity against Influenza B virus (B/Malaysia/2506/2004) infected itn dosed Mustela putorius furo assessed as nasal viral titer treated after 4 hrs post infection measured after 2 days; assay type: functional, organism-based; procedure, shortened: as §3
Influenza B virus [16] = assay: Antimicrobial activity against Influenza B virus (B/Malaysia/2506/2004) infected itn dosed Mustela putorius furo assessed as nasal viral titer treated after 4 hrs post infection measured after 3 days; assay type: functional, organism-based; procedure, shortened: as §3
Influenza A virus [17] = assay: Antimicrobial activity against Influenza A virus (A/Puerto Rico/8/34(H1N1)) infected in BALB/c mouse assessed as reduction in viral titer in lung at 0.24 mg/kg, itn administered 11 hrs post infection measured after 35 hrs post infection; assay type: functional, organism-based; design: dose 0.24 mg/kg; details: A/Puerto Rico/8/1934(H1N1)
Procedure, shortened: (§4)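 BALB/c mice infected intranasally with A/PR/8/34 at 30 PFU. Intranasal dosing at 0.5 μmol/kg began at 11 hpi, either repeated twice daily or given once followed by twice-daily saline. Lungs (n = 3) were taken at 35, 59 and 83 hpi and homogenized. Titers were measured by MDCK plaque assay as log10 PFU/lungs. Two-way ANOVA and Dunnett test were applied.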

Influenza A virus [18] = assay: Antimicrobial activity against Influenza A virus (A/Puerto Rico/8/34(H1N1)) infected in BALB/c mouse assessed as reduction in viral titer in lung at 0.24 mg/kg, itn administered 11 hrs post infection measured after 59 hrs post infection; assay type: functional, organism-based; design: dose 0.24 mg/kg; details: A/Puerto Rico/8/1934(H1N1); procedure, shortened: as §4
Influenza A virus [19] = assay: Antimicrobial activity against Influenza A virus (A/Puerto Rico/8/34(H1N1)) infected in BALB/c mouse assessed as reduction in viral titer in lung at 0.24 mg/kg, itn administered 11 hrs post infection measured after 83 hrs post infection; assay type: functional, organism-based; design: dose 0.24 mg/kg; details: A/Puerto Rico/8/1934(H1N1); procedure, shortened: as §4
Influenza A virus [20] = assay: Antimicrobial activity against oseltamivir-sensitive influenza A virus (A/Yokohama/67/2006 (H1N1)) clone 1 infected in BALB/c mouse assessed as reduction in viral titer in lung at 0.080 mg/kg, itn administered 13 hrs post infection measured after 37 hrs post infection; assay type: functional, organism-based; design: dose 0.08 mg/kg
Procedure, shortened: (§5)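 Female BALB/c mice infected intranasally with A/Yokohama/67/2006 clone 1. From 13 hpi they received either a single intranasal dose (0.057 or 0.17 μmol/kg) or 1.0 or 10 mg/kg oral twice daily. Lung titers measured at 37, 61 and 85 hpi by MDCK plaque assay, log10 PFU/lungs (n = 3). Detection limit 2.4.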

Influenza A virus [21] = assay: Antimicrobial activity against oseltamivir-sensitive influenza A virus (A/Yokohama/67/2006 (H1N1)) clone 1 infected in BALB/c mouse assessed as reduction in viral titer in lung at 0.080 mg/kg, itn administered 13 hrs post infection measured after 61 hrs post infection; assay type: functional, organism-based; design: dose 0.08 mg/kg; procedure, shortened: as §5
Influenza A virus [22] = assay: Antimicrobial activity against oseltamivir-sensitive influenza A virus (A/Yokohama/67/2006 (H1N1)) clone 1 infected in BALB/c mouse assessed as reduction in viral titer in lung at 0.080 mg/kg, itn administered post 13 hrs infection measured after 85 hrs post infection; assay type: functional, organism-based; design: dose 0.08 mg/kg; procedure, shortened: as §5
Influenza A virus [23] = assay: Antimicrobial activity against Influenza A virus (A/Puerto Rico/8/34(H1N1)) infected in BALB/c mouse assessed as reduction in viral titer in lung at 0.080 mg/kg, itn after 11 hrs post infection; assay type: functional, organism-based; design: dose 0.08 mg/kg; details: A/Puerto Rico/8/1934(H1N1), TDE = time-dependent effect; procedure, shortened: as §2
Influenza A virus [24] = assay: Antimicrobial activity against Influenza A virus (A/Puerto Rico/8/34(H1N1)) infected in BALB/c mouse assessed as increase in mouse survival at 0.17 mg/kg, itn for 7 days post infection; assay type: functional, organism-based; design: dose 0.17 mg/kg; details: A/Puerto Rico/8/1934(H1N1)
Influenza A virus [25] = assay: Antimicrobial activity against Influenza A virus (A/Puerto Rico/8/34(H1N1)) infected in BALB/c mouse assessed as increase in mouse survival at 0.17 mg/kg, itn for 4 days post infection; assay type: functional, organism-based; design: dose 0.17 mg/kg; details: A/Puerto Rico/8/1934(H1N1)
Influenza A virus [26] = assay: Antimicrobial activity against Influenza A virus (A/Puerto Rico/8/34(H1N1)) infected in BALB/c mouse assessed as increase in mouse survival at 0.17 mg/kg, itn for 1 day post infection; assay type: functional, organism-based; design: dose 0.17 mg/kg; details: A/Puerto Rico/8/1934(H1N1)
Influenza A virus [27] = assay: Antimicrobial activity against Influenza A virus (A/Puerto Rico/8/34(H1N1)) infected in BALB/c mouse assessed as increase in mouse survival at 0.17 mg/kg, itn for 12 hrs post infection; assay type: functional, organism-based; design: dose 0.17 mg/kg; details: A/Puerto Rico/8/1934(H1N1)
Influenza A virus [28] = assay: Antimicrobial activity against Influenza A virus (A/Puerto Rico/8/34(H1N1)) infected in BALB/c mouse assessed as increase in mouse survival at 0.017 mg/kg, itn administered 11 hrs post infection for 5 days […] infection measured on day 20; assay type: functional, A/Puerto Rico/8/1934(H1N1); procedure, shortened: as §1
Influenza B virus [29] = assay: Antimicrobial activity against Influenza B virus (B/Hong Kong/05/1972) infected in BALB/c mouse assessed as increase in mouse survival at 0.23 mg/kg, itn administered for 7 days before infection measured at day 20; assay type: functional

CC(=O)N[C@H]1[C@H]([C@H](O)[C@H](O)CO)OC(C(=O)O)=C[C@@H]1N=C(N)N [ZANAMIVIR]
168 min: half-life [1]

CCCCCCCC(=O)OC[C@@H](O)[C@@H](OC)[C@@H]1OC(C(=O)O)=C[C@H](NC(=N)N)[C@H]1NC(C)=O [LANINAMIVIR OCTANOATE]
active: Activity (Influenza A virus [2]) | Activity (Influenza A virus [3]) | Activity (Influenza A virus [4]) | Activity (Influenza A virus [5]) | Activity (Influenza A virus [6]) | Activity (Influenza A virus [7]) | Activity (Influenza A virus [8]) | Activity (Influenza B virus [9]) | Activity (Influenza B virus [10]) | Activity (Influenza B virus [11]) | Activity (Influenza A virus [12]) | Activity (Influenza A virus [13]) tde | Activity (Influenza B virus [14]) Dose-dependent effect | Activity (Influenza B virus [15]) Dose-dependent effect | Activity (Influenza B virus [16]) Dose-dependent effect | Activity (Influenza A virus [17]) | Activity (Influenza A virus [18]) | Activity (Influenza A virus [19]) | Activity (Influenza A virus [20]) | Activity (Influenza A virus [21]) | Activity (Influenza A virus [22]) | Activity (Influenza A virus [23]) tde | Activity (Influenza A virus [24]) | Activity (Influenza A virus [25]) | Activity (Influenza A virus [26]) | Activity (Influenza A virus [27])
30%: Activity (Influenza A virus [28])
82%: Activity (Influenza B virus [29])
